Measurements taken from PMC11500341 (Scientific Reports, 2024).
No end group written: not given here.

What was measured:
[1] = test system: HEK-293 cells; test: MTT cell viability assay, HEK-293; format: cell-based; conditions: 25-500 μm FGDWS, 24, 48 and 72 h
Outline: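 HEK-293 cells (DMEM, 10% FBS, passage 28–33) were seeded at 4 × 10^3 per well and adhered overnight. Test compound was added at 25, 50, 100, 150, 300 and 500 for 24, 48 and 72 h at 37 °C, 5% CO2. MTT (5 mg/ml) was incubated for 4 h, medium removed and DMSO added. Absorbance at 570 nm gave percent viability.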

[2] = test system: MCF-7 cells; test: MTT cell viability assay, MCF-7; format: cell-based; conditions: 24, 48 and 72 h
[3] = test system: MDA-MB-231 cells; test: MTT cell viability assay, MDA-MB-231; format: cell-based; conditions: 24, 48 and 72 h
Outline: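 MDA-MB-231 cells (passage 28–33; DMEM with 10% FBS and 1% penicillin/streptomycin) were seeded at 5 × 10^3 per well and left overnight. Four test compound doses were added for 24, 48 or 72 h at 37 °C in 5% CO2. MTT (5 mg/ml solution) was added for 4 h, medium removed, formazan dissolved in DMSO and read at 570 nm. Results were expressed as percent viability.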

[4] = test system: MCF-7 cells; test: Cell migration; format: cell-based; conditions: after 48 h and 72 h
Outline: (§1)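 Cells were seeded at 0.2 × 10^6 per 35 mm dish in DMEM with 10% FBS and left to adhere overnight at 37 °C in 5% CO2. Monolayers were scratched with a sterile pipette tip and imaged at time zero. They were then treated: control, 0.05% DMSO vehicle, three test compound levels, doxorubicin, and doxorubicin plus the top level. The scratched area was re-imaged at 24, 48 and 72 h.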

[5] = test system: MDA-MB-231 cells; test: Cell migration; format: cell-based; conditions: after 48 h and 72 h
Outline: as §1

[6] = test system: Caspase 3/7 in MCF-7 cells; test: Caspase glow 3/7 assay, MCF-7; format: cell-based; conditions: p ≤ 0.0001
[7] = test system: Caspase 3/7 in MDA-MB-231 cells; test: Caspase glow 3/7 assay, MDA-MB-231; format: cell-based; conditions: p ≤ 0.0001
Outline: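 MDA-MB-231 cells were seeded at 5 × 10^3 per well and adhered overnight. They were exposed to the test compound (P1 75, P2 150, P3 300), Dox 0.2 or Dox + P3 for 24, 48 or 72 h. Caspase-Glo 3/7 reagent (substrate/luciferase) was added, followed by 30–60 min at 25 °C. Luminescence was then read.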

[8] = test system: MCF-7 cells; test: Annexin V-FITC / PI assay, flow cytometry, MCF-7; format: cell-based; conditions: 72 h
Outline: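 Test compound given to MCF-7 cells (0.2 × 10^6 per 35 mm dish) in these treatment groups: control, 0.05% DMSO vehicle, three test compound levels, doxorubicin, and doxorubicin plus the top level. Cells were trypsinized, washed twice in PBS and resuspended in binding buffer. Annexin V-FITC was added for 10 min, then PI (from a 50 µg/ml stock) for 20 min. Flow cytometry quadrants gave early apoptotic, late apoptotic, necrotic and healthy fractions.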

[9] = test system: MDA-MB-231 cells; test: Annexin V-FITC / PI assay, flow cytometry, MDA-MB-231; format: cell-based
Outline: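 Cells were seeded at 0.2 × 10^6 per 35 mm dish and treated per group: control, vehicle (0.05% DMSO), test compound P1 75, P2 150, P3 300, Dox 0.2, or Dox + P3. They were then trypsinized, washed twice in PBS and resuspended in 1X binding buffer. Staining was annexin V-FITC for 10 min, then PI (50 µg/ml stock) for 20 min. Flow cytometry gave four-quadrant populations.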

[10] = test system: VEGF; test: Western blot, VEGF expression; format: cell-based, human; conditions: MCF-7 and MDA-MB-231; after treatments
Outline: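 MCF-7 and MDA-MB-231 lysates were taken 48 h and 72 h after the treatment groups. Protein was quantified by BCA and 30 µg run on 10% SDS-PAGE, then transferred to PVDF. Membranes were blocked 2 h in 5% milk in TBS-T. Mouse anti-human VEGF (1:300, in 5% BSA TBS-T) was applied overnight at 4 °C, then 2 h at room temperature. Detection used HRP goat anti-mouse (1:4000) and ECL, with band densitometry.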

[11] = test system: Rac1; test: Rac1 concentration in serum and tumor tissue of mice by SPR; format: in vivo, Swiss Albino mice; conditions: tumor tissue lysate; 300 μm FGDWS; Mean ± SD; p-value 0.0001
[12] = test system: P38α; test: p38α concentration in serum and tumor tissue of mice by SPR; format: in vivo, Swiss Albino mice; conditions: 300 μm FGDWS, Mean ± SD
[13] = test system: Phospho-p38α (Y-182); test: Phospho-p38α concentration in serum and tumor tissue of mice by SPR; format: in vivo, Swiss Albino mice; conditions: 300 μm FGDWS, Mean ± SD, p-value 0.0001
[14] = test system: LIMK1; test: LIMK1 concentration in serum and tumor tissue of mice by SPR; format: in vivo, Swiss Albino mice; conditions: 300 μm FGDWS, Mean ± SD
[15] = test system: Phospho-LIMK1 (T-508); test: Phospho-LIMK1 concentration in serum and tumor tissue of mice by SPR; format: in vivo, Swiss Albino mice; conditions: 300 μm FGDWS, Mean ± SD
[16] = test system: Cofilin1; test: Cofilin1 concentration in serum and tumor tissue of mice by SPR; format: in vivo, Swiss Albino mice; conditions: 300 μm FGDWS, Mean ± SD
[17] = test system: Phospho-Cofilin1 (S-3); test: Phospho-Cofilin1 concentration in serum and tumor tissue of mice by SPR; format: in vivo, Swiss Albino mice; conditions: 300 μm FGDWS, Mean ± SD
[18] = tumor tissue lysate, p-value 0.001

**Q.** For FGDWS [FGDWS], which “toxic effect on normal cells” value [1] is on record?
**A.** The value was “no toxic effect”.

**Q.** What about the “cell viability, dose and time dependence” value [2] of the same substance?
**A.** The value was “decreased in dose dependent manner with time”.

**Q.** And the “cell viability, dose and time dependence” value [3]?
**A.** Its value is “decreased in dose dependent manner with time”.

**Q.** What about the “rate of cell proliferation and migration (ranking)” value [4] of the same substance?
**A.** The value was “slowest in Dox + P3 followed by Dox, P3, P2 and P1”.

**Q.** And the “rate of cell proliferation and migration (ranking)” value [5]?
**A.** Its value is “slowest in Dox + P3 followed by Dox, P3, P2 and P1”.

**Q.** And the “fold change in RLU with respect to control (caspase 3/7)” value (“fold change in RLU” for short) ([6]; MCF-7, 48 h, P1 75 μm)?
**A.** The value was 0.24.

**Q.** What about the “fold change in RLU” value ([6]; MCF-7, 48 h, P2 150 μm) of the same substance?
**A.** Its value is 0.402.

**Q.** And the “fold change in RLU” value ([6]; MCF-7, 48 h, P3 300 μm / Dox 0.2 μm / Dox + P3 0.2 μm + 300 μm)?
**A.** The value was 0.93.

**Q.** What about the “fold change in RLU” value ([6]; MCF-7, 72 h, P1 75 μm) of the same substance?
**A.** The value was 0.33.

**Q.** And the “fold change in RLU” value ([6]; MCF-7, 72 h, P2 150 μm)?
**A.** The value was 0.47.

**Q.** What about the “fold change in RLU” value ([6]; MCF-7, 72 h, P3 300 μm / Dox 0.2 μm / Dox + P3 0.2 μm + 300 μm) of the same substance?
**A.** The value was 0.66.

**Q.** And the “fold change in RLU” value ([7]; MDA-MB-231, 48 h, P1 75 μm)?
**A.** The value was 0.16.

**Q.** What about the “fold change in RLU” value ([7]; MDA-MB-231, 48 h, P2 150 μm) of the same substance?
**A.** The value was 0.25.

**Q.** What about the “fold change in RLU” value ([7]; MDA-MB-231, 48 h, P3 300 μm / Dox 0.2 μm / Dox + P3 0.2 μm + 300 μm) of the same substance?
**A.** Its value is 0.305.

**Q.** And the “fold change in RLU” value ([7]; MDA-MB-231, 72 h, P1 75 μm)?
**A.** The value was 0.35.

**Q.** And the “fold change in RLU” value ([7]; MDA-MB-231, 72 h, P2 150 μm)?
**A.** Its value is 0.57.

**Q.** And the “fold change in RLU” value ([7]; MDA-MB-231, 72 h, P3 300 μm / Dox 0.2 μm / Dox + P3 0.2 μm + 300 μm)?
**A.** Its value is 0.65.

**Q.** And the “population of apoptotic cells, dose dependence” value [8]?
**A.** The value was “increased with increasing FGDWS doses P1 to P3”.

**Q.** What about the “population of apoptotic cells, dose dependence” value ([9]; 72 h) of the same substance?
**A.** The value was “increased with increasing FGDWS doses P1 to P3”.

**Q.** What about the apoptotic cell population ([9]; higher dose of peptide (P3 300 μm), or in combination with Dox) of the same substance?
**A.** The apoptotic cell population was 38.3%.

**Q.** And the “VEGF expression (in words)” value [10]?
**A.** The value was “downregulated after treatments with peptide and Dox”.

**Q.** What about the Rac1 concentration [11] of the same substance?
**A.** The Rac1 concentration was 0.72 ± 0.02 ng/µL.

**Q.** And the P38α concentration ([12]; serum, day 45, p-value 0.004)?
**A.** Its P38α concentration is 3.13 ± 0.96 ng/µL.

**Q.** And the P38α concentration [12, 18]?
**A.** The P38α concentration was 0.97 ± 0.06 ng/µL.

**Q.** And the Phospho-p38α concentration ([13]; serum, day 45)?
**A.** Its Phospho-p38α concentration is 2.66 ± 0.16 ng/µL.

**Q.** What about the Phospho-p38α concentration ([13]; tumor tissue lysate) of the same substance?
**A.** The Phospho-p38α concentration was 2.77 ± 0.11 ng/µL.

**Q.** And the LIMK1 concentration ([14]; serum, day 45, p-value 0.0001)?
**A.** The LIMK1 concentration was 6.86 ± 1.46 ng/µL.

**Q.** And the LIMK1 concentration ([14]; tumor tissue lysate, p-value 0.005)?
**A.** Its LIMK1 concentration is 6.37 ± 1.04 ng/µL.

**Q.** And the Phospho-LIMK1 concentration ([15]; serum, day 45, p-value 0.008)?
**A.** Its Phospho-LIMK1 concentration is 7.58 ± 2.25 ng/µL.

**Q.** What about the Phospho-LIMK1 concentration [15, 18] of the same substance?
**A.** The Phospho-LIMK1 concentration was 8.01 ± 1.22 ng/µL.

**Q.** And the Cofilin1 concentration ([16]; serum, day 45, p-value 0.028)?
**A.** Its Cofilin1 concentration is 2.68 ± 0.28 ng/µL.

**Q.** And the Cofilin1 concentration ([16]; tumor tissue lysate, p-value 0.0048)?
**A.** The Cofilin1 concentration was 2.83 ± 0.53 ng/µL.

**Q.** And the Phospho-Cofilin1 concentration ([17]; serum, day 45, p-value 0.006)?
**A.** The Phospho-Cofilin1 concentration was 8.35 ± 1.15 ng/µL.

**Q.** What about the Phospho-Cofilin1 concentration [17, 18] of the same substance?
**A.** Its Phospho-Cofilin1 concentration is 7.14 ± 1.34 ng/µL.
